# Reference: ChEMBL document CHEMBL2390883, “Dissecting the pharmacophore of curcumin. Which structural element is critical for which action?” (J Nat Prod, 2013)
# Active and inactive are the calls of the source. No cut-off for these calls is given here.
# Experiments:
# [1] = target: T1, Nuclear factor erythroid 2-related factor 2 (Homo sapiens) (UniProt Q16236); test: Activation of Nrf2/ARE-mediated transcription in human SK-N-SH cells after 6 hrs by luciferase reporter gene assay; assay type: cell-based
# T1 sequence (whole entry): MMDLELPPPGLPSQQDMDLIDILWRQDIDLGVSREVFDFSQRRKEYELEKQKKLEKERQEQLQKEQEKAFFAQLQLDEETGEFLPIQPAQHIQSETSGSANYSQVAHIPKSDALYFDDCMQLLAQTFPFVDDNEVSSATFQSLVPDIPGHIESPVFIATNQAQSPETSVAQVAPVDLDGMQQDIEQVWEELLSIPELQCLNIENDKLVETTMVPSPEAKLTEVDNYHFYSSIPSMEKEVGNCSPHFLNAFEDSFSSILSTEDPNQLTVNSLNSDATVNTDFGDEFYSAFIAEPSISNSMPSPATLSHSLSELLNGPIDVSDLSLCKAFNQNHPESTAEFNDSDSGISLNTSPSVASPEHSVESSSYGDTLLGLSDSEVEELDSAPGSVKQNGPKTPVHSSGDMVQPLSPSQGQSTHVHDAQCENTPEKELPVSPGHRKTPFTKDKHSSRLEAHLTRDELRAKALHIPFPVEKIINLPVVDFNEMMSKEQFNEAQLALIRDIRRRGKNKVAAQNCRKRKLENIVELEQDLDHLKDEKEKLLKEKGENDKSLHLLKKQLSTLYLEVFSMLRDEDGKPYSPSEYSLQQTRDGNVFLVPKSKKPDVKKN
# Outline: (§1)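 SK-N-SH cells were transiently transfected with pGL3-ARE-Luc. After 24 h they were exposed to increasing concentrations of compound for 6 h. Cells were washed in PBS and lysed in Tris-phosphate pH 7.8 buffer with MgCl₂, DTT, Triton X-100 and glycerol, then luciferase activity was read in the supernatant. Output is fold induction over untreated cells; three independent experiments, mean SD, Student's t test.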
# Homo sapiens = species on record: Homo sapiens; test: (§2) Inhibition of NF-kappaB in human 5.1 cells assessed as inhibition of TNFalpha-induced HIV-1-LTR activation after 6 hrs by luciferase reporter gene assay; assay type: cell-based
# Outline: (§3)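 Jurkat-derived 5.1 clone, stably carrying HIV-LTR-driven luciferase and maintained under G418. Cells were preincubated with compound at the indicated doses, then stimulated with TNFα for 6 h (methods give 20 ng/mL, legend 2 ng/mL). Luciferase was read from lysate. Output is % inhibition versus TNFα alone; IC50 from curve fitting.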
# [2] = tested on: Human immunodeficiency virus 1; test: Antiviral activity against VSV-G protein pseudotyped human immunodeficiency virus 1 infected in human Jurkat cells assessed as inhibition of HIV-1 replication incubated 30 mins prior to infection measured after 12 hrs by luciferase reporter gene assay; assay type: functional, organism-based
# Outline: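 Jurkat cells at 10⁶/mL were pretreated with compounds at increasing doses for 30 min. They were then infected with VSV-G-pseudotyped pNL4-3.Luc.R⁻E⁻ (200 ng p24). Firefly luciferase was read in lysates (Tris-phosphate pH 7.8, Triton X-100) 12 h after infection. Values are % activation versus untreated infected cells (100%), given as mean ± SD of independent experiments; IC₅₀ by curve fitting.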
# [3] = as §2; assay type: cell-based; outline: as §3
# [4] = Inhibition of Tat-induced HIV-1-Long terminal repeat transactivation in human Hela Tat-Luc cells after 12 hrs by luciferase reporter gene assay; assay type: cell-based; conditions: Human immunodeficiency virus 1, HeLa
# Outline: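 HeLa cells stably transfected with pLTR-Luc and pcDNA3-Tat were exposed to compound at the indicated doses, or to DRB (50 μM) as reference, for 12 h. Luciferase activity was then measured. Output is % activation relative to untreated cells; four independent experiments, mean SD, Student's t test; IC50 from curve fitting.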
# SK-N-SH = test: Cytotoxicity against human SK-N-SH cells after 6 hrs; assay type: cell-based
# Jurkat [5] = test: Inhibition of PMA-induced NF-kappaB activation in human Jurkat cells assessed as inhibition of IkappaBalpha phosphorylation after 30 mins by Western blotting analysis; assay type: cell-based
# Outline: (§4)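 Jurkat cells (10⁶/mL) were preincubated 30 min with compound, then given PMA (50 ng/mL) for 15 min. Protein was extracted in NP-40 lysis buffer with protease and phosphatase inhibitors. 30 μg per lane was run on 10% SDS-PAGE and transferred to nitrocellulose. Blots were probed for phospho- and total ERK1/2, JNK, p65 and IκBα (incl. phospho-Ser32/36), with tubulin as loading control.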
# [6] = tested on: Human immunodeficiency virus 1; test: Antiviral activity against VSV-G protein pseudotyped human immunodeficiency virus 1 infected in human Jurkat cells assessed as inhibition of HIV-1 replication incubated 30 mins prior to infection measured after 12 hrs by luciferase reporter gene assay relative to curcumin; assay type: functional
# [7] = target: Transcription factor p65 (Homo sapiens) (UniProt Q04206); test: Inhibition of PMA-induced NF-kappaB p65 phosphorylation in human Jurkat cells after 30 mins by Western blotting analysis; assay type: cell-based; outline: as §4
# Transcription factor p65 (Homo sapiens), sequence (Q04206 whole entry): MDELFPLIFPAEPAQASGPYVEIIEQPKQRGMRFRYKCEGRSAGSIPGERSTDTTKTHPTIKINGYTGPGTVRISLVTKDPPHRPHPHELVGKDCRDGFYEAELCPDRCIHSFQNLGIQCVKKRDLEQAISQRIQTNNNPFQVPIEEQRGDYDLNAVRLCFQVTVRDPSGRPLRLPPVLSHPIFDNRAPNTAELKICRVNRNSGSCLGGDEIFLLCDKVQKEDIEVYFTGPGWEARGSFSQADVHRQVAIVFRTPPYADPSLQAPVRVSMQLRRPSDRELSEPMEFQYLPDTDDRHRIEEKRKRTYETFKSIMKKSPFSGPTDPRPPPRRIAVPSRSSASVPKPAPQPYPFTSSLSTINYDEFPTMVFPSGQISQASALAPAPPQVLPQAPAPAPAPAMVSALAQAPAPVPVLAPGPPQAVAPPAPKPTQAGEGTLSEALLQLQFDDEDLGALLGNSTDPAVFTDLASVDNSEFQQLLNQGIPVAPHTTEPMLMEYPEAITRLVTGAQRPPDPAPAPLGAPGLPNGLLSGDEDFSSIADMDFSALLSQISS
# [8] = target: Mitogen-activated protein kinase; ERK1/ERK2 (Homo sapiens) (UniProt P27361+P28482); test: Inhibition of PMA-induced ERK 1/2 phosphorylation in human Jurkat cells after 30 mins by Western blotting analysis; assay type: cell-based; outline: as §4
# Mitogen-activated protein kinase; ERK1/ERK2 (Homo sapiens), sequence (P27361 whole entry, looked up): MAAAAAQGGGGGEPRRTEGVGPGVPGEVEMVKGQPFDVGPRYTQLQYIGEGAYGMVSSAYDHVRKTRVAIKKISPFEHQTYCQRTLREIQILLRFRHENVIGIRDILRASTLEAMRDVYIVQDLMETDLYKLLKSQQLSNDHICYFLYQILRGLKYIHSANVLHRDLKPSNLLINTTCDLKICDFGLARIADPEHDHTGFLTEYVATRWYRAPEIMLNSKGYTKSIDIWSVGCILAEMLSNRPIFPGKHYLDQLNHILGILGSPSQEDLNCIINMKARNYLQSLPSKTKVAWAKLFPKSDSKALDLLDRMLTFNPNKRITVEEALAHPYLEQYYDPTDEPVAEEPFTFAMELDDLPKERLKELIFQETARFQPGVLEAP
# Mitogen-activated protein kinase; ERK1/ERK2 (Homo sapiens), sequence (P28482 whole entry, looked up): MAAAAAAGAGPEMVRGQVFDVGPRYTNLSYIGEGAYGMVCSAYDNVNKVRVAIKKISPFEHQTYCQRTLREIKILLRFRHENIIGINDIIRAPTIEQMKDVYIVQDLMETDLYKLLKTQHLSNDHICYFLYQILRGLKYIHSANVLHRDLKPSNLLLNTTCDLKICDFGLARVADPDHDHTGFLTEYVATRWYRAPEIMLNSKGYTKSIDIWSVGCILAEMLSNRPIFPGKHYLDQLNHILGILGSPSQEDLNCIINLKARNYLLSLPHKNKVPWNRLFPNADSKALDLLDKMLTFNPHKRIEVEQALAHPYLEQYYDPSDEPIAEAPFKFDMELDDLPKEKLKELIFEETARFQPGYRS
# Jurkat [9] = test: Cytotoxicity against human Jurkat cells after 6 hrs; assay type: cell-based
# [10] = target: Mitogen-activated protein kinase 9 (Homo sapiens) (UniProt P45984); test: Inhibition of PMA-induced JNK2 phosphorylation in human Jurkat cells after 30 mins by Western blotting analysis
# Mitogen-activated protein kinase 9 (Homo sapiens), sequence (P45984 whole entry, looked up): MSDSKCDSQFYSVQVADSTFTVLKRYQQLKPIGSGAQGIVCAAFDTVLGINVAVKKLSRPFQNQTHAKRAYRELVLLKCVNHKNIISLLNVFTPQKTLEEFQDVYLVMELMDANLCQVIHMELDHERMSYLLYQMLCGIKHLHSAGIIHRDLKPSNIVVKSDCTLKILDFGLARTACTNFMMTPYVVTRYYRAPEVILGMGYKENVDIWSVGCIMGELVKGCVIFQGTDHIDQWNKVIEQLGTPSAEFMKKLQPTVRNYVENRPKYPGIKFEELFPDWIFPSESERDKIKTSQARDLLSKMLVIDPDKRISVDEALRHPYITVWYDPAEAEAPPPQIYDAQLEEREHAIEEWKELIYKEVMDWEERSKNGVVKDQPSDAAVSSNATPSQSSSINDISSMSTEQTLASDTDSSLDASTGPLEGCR
# HeLa = test: Cytotoxicity against human HeLa cells after 12 hrs; assay type: cell-based
# [11] = target: Mitogen-activated protein kinase 8 (Homo sapiens) (UniProt P45983); test: Inhibition of PMA-induced JNK1 phosphorylation in human Jurkat cells after 30 mins by Western blotting analysis; assay type: cell-based; outline: as §4
# Mitogen-activated protein kinase 8 (Homo sapiens), sequence (P45983 whole entry): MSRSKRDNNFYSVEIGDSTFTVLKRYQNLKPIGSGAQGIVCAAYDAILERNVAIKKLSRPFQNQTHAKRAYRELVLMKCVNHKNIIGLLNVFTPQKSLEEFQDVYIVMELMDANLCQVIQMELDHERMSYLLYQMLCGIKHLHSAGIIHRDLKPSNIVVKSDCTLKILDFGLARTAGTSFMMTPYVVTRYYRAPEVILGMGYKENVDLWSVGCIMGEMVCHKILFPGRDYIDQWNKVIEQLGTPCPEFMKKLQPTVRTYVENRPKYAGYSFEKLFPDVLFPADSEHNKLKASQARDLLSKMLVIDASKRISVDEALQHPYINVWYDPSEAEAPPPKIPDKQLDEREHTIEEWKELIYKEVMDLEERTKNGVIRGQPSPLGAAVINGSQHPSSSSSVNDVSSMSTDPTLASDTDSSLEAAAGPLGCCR
# [12] = target: T1, Nuclear factor erythroid 2-related factor 2 (Homo sapiens); test: Activation of Nrf2/ARE-mediated transcription in human SK-N-SH cells at low concentration after 6 hrs by luciferase reporter gene assay; assay type: cell-based; outline: as §1
# Jurkat [13] = test: Inhibition of PMA-induced NF-kappaB activation in human Jurkat cells assessed as inhibition of IkappaBalpha degradation after 30 mins by Western blotting analysis; assay type: cell-based; outline: as §4
# [14] = target: T1, Nuclear factor erythroid 2-related factor 2 (Homo sapiens); test: Activation of Nrf2/ARE-mediated transcription in human SK-N-SH cells at high concentration after 6 hrs by luciferase reporter gene assay; assay type: cell-based; outline: as §1
compound,measurement,setting,value
COc1cc(CCC(=O)CC(=O)CCc2ccc(O)c(OC)c2)ccc1O,Activity,[1],inactive
same,inhibition,Homo sapiens,Active
COc1cc(/C=C/C(=O)/C=C/c2cc(CC=C(C)C)c(O)c(OC)c2)cc(CC=C(C)C)c1O,Activity,[1],inactive
same,inhibition,Homo sapiens,Active
COc1cc(/C=C/C(=O)CC(=O)/C=C/c2cc(CC=C(C)C)c(O)c(OC)c2)cc(CC=C(C)C)c1O,Activity,[1],inactive
same,inhibition,Homo sapiens,inactive
COc1cc(/C=C/C(=O)CC(=O)/C=C/c2ccc(O)c(OC)c2)ccc1O [CURCUMIN],Activity,[2],Active
same,Activity,[1],Active
same,IC50,[3],16.4 µM
COc1cc(/C=C/C(=O)/C=C/c2ccc(O)c(OC)c2)ccc1O,IC50,[4],4.7 µM
same,Activity,SK-N-SH,Non-toxic
same,inhibition,Jurkat [5],Dose-dependent effect
same,Activity,[2],Active
same,Ratio,[6],4
same,inhibition,[7],Dose-dependent effect
same,inhibition,[8],inactive
same,Activity,Jurkat [9],Non-toxic
same,IC50,[3],4.92 µM
same,inhibition,[10],Dose-dependent effect
same,Activity,HeLa,Non-toxic
same,inhibition,[11],Dose-dependent effect
same,Activity,[12],Active
same,inhibition,Jurkat [13],Dose-dependent effect
same,Activity,[14],inactive
COc1cc(CCC(=O)CC(=O)CCc2cc(CCC(C)C)c(O)c(OC)c2)cc(CCC(C)C)c1O,inhibition,Homo sapiens,Active
